Laboratory results published in ChEMBL document CHEMBL4364282, “Engineered Substrate for Cyclooxygenase-2: A Pentapeptide Isoconformational to Arachidonic Acid for Managing Inflammation” (J Med Chem, 2019).
Activity calls are given as the source filed them. No cut-off for these calls is given here. Peptide text beside a SMILES is read from it. * marks the point of attachment. Cbz = O=C(OCc1ccccc1)*; Boc = CC(C)(C)OC(=O)*

Assays:
[1] = test system: Rattus norvegicus; experiment: Analgesic activity in Wistar rat model of acetic-acid-induced writhing assessed as inhibition of writhing numbers at 10 mg/kg, ip preincubated for 30 mins followed by acetic acid induction and measured for 30 mins; assay type: functional, organism-based
In short: (§1)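 Male Wistar rats (250-300 g) in groups of 5. Writhing (abdominal contraction, trunk twisting, hind-leg extension) was induced by intraperitoneal acetic acid, and writhes were counted. Test doses were 5 and 10 mg/kg, with a vehicle control and indomethacin 10 mg/kg as reference. Data are mean±SEM (n=5), analysed by one-way ANOVA with Tukey's test (p<.05 vs control).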

[2] = test system: Rattus norvegicus; experiment: Analgesic activity in Wistar rat model of formalin-induced hyperalgesia assessed as reduction in number of formalin-evoked paw flinching during neurogenic phase at 10 mg/kg preincubated for 30 mins followed by formalin treatment and measured during first 5 mins post formalin injection relative to control; assay type: functional
In short: (§2)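 Formalin paw test in male Wistar rats (250-300 g), 5 per group. Flinching was counted separately in the neurogenic and inflammatory phases. Modulator studies used pre-treatment with substance P, L-NAME or L-arginine (NO precursor) in three groups each. Data are mean±SEM (n=5), analysed by one-way ANOVA with Tukey's test (p<.05 vs control).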

[3] = test system: Rattus norvegicus; experiment: Analgesic activity in Wistar rat model of formalin-induced hyperalgesia assessed as reduction in number of formalin-evoked paw flinching during inflammatory phase at 10 mg/kg preincubated for 30 mins followed by formalin treatment and measured after 15 to 30 mins relative to control; assay type: functional; in short: as §2
[4] = test system: Rattus norvegicus; experiment: Anti-inflammatory activity in Wistar rat assessed as inhibition of carrageenan-induced paw edema at 10 mg/kg, ip preincubated for 1 hr followed by carrageenan challenge and measured for 6 hrs; assay type: functional, organism-based
In short: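 Carrageenan-induced paw inflammation in male Wistar rats (250-300 g), three groups of 5 animals. Data are mean±SEM (n=5), analysed by one-way ANOVA with Tukey's multiple range test (p<.05 vs control).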

[5] = biological target: Prostaglandin G/H synthase 1 (Homo sapiens, UniProt P23219); experiment: Inhibition of COX-1 in human whole blood assessed as reduction in calcium ionophore A23187-stimulated thromboxane B2 production by measuring thromboxane B2 level at 1 uM preincubated for 60 mins followed by calcium ionophore A23187 stimulation and measured after 30 mins by ELISA (reference value: 1.4 ng/mL); assay type: tissue-based; conditions: 0.5 h
In short: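 Human whole blood stimulated with calcium ionophore to drive COX-1, with thromboxane B2 formation measured. The test concentration was 1 μM, and indomethacin 1 μM served as reference.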

[6] = biological target: T1, Prostaglandin G/H synthase 2 (Homo sapiens, UniProt P35354); experiment: Substrate activity at COX-2 (unknown origin) in DMSO-d6 assessed as chemical shift of NH protons of glycine residues by 1H NMR analysis; assay type: ADME
T1 sequence (P35354 whole entry): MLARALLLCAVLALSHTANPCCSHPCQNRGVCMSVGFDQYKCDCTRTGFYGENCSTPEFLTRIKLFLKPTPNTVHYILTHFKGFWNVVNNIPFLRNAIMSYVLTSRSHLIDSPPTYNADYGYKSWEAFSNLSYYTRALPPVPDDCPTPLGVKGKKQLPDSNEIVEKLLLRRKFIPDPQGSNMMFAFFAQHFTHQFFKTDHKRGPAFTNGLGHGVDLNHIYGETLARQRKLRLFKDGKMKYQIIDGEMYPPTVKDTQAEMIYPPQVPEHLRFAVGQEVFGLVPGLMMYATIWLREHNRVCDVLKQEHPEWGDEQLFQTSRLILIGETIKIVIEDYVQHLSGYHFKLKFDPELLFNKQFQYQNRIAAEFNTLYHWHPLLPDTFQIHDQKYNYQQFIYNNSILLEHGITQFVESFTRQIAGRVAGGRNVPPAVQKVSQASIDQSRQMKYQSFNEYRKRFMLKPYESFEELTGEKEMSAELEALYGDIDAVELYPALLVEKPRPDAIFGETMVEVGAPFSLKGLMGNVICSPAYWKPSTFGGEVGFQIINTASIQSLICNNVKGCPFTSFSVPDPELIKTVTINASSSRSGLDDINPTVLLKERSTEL

[7] = test system: Rattus norvegicus; experiment: (§3) Analgesic activity in Wistar rat model of formalin-induced hyperalgesia assessed as reduction in number of formalin-evoked paw flinching during neurogenic phase at 10 mg/kg administered intraperitoneally 30 mins after substance P injection followed by formalin induction after 30 mins and measured during first 5 mins post formalin injection; assay type: functional, organism-based; in short: as §2
[8] = test system: Rattus norvegicus; experiment: as §3, with “NOS inhibitor L-NAME” for “substance P”; assay type: functional, organism-based; in short: as §2
[9] = Acute toxicity in Wistar rat assessed as induction of morphological lesions in myocardium at 2000 mg/kg, po measured after 14 days by histological analysis; assay type: organism-based; conditions: in vivo, 336 h
In short: (§4)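 Acute oral toxicity per OECD guideline: rats fasted 4 h, then vehicle or single dose of 50, 300 or 2000 mg kg^-1; three rats per group. Animals observed for 14 days; one animal from the high-dose group and one control then sacrificed for tissue histology examined for lesions. Male Wistar rats, 250-300 g.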

[10] = test system: Rattus norvegicus; experiment: Analgesic activity in Wistar rat model of acetic-acid-induced writhing assessed as inhibition of writhing numbers at 5 to 10 mg/kg, ip preincubated for 30 mins followed by acetic acid induction and measured for 30 mins relative to control; assay type: functional; design: scale not given: the % may be the effect or the level left; in short: as §1
[11] = test system: Rattus norvegicus; experiment: as §3, with “inflammatory” for “neurogenic”, “after 15 to 30” for “during first 5”; assay type: functional, organism-based; in short: as §2
[12] = Drug metabolism in Wistar rat assessed as (S)-2-((S)-1-(2-((S)-2-aminopropanamido)acetyl)pyrrolidine-2-carboxamido)propanoic acid formation at 10 mg/kg, ip measured after 6 hrs by LC-MS analysis; assay type: ADME, organism-based; conditions: in vivo
In short: (§5)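 Blood serum was taken from treated rats at 30, 60, 90 and 120 min. Proteins were removed by centrifugation, and the supernatants were analysed by LC-MS with HRMS identification of peptide fragments. Breakdown was assessed up to 6 h.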

[13] = test system: Rattus norvegicus; experiment: as §3, with “inflammatory” for “neurogenic”, “nitric oxide precursor L-arginine” for “substance P”, “after 15 to 30” for “during first 5”; assay type: functional, organism-based; in short: as §2
[14] = Acute toxicity in Wistar rat assessed as induction of morphological lesions in liver at 2000 mg/kg, po measured after 14 days by histological analysis; assay type: organism-based; conditions: in vivo, 336 h; in short: as §4
[15] = Drug metabolism in Wistar rat assessed as (S)-1-(2-((S)-2-aminopropanamido)acetyl)pyrrolidine-2-carboxylic acid formation at 10 mg/kg, ip measured after 6 hrs by LC-MS analysis; assay type: ADME, organism-based; conditions: in vivo; in short: as §5
[16] = Drug metabolism in Wistar rat assessed as methyl 2-((S)-2-((S)-1-(2-aminoacetyl)pyrrolidine-2-carboxamido)propanamido)acetate formation at 10 mg/kg, ip measured after 6 hrs by LC-MS analysis; assay type: ADME, organism-based; conditions: in vivo; in short: as §5
[17] = Acute toxicity in Wistar rat assessed as induction of morphological lesions in kidney at 2000 mg/kg, po measured after 14 days by histological analysis; assay type: organism-based; conditions: in vivo, 336 h; in short: as §4
[18] = test system: Rattus norvegicus; experiment: as §3, with “inflammatory” for “neurogenic”, “NOS inhibitor L-NAME” for “substance P”, “after 15 to 30” for “during first 5”; assay type: functional, organism-based; in short: as §2
[19] = test system: Rattus norvegicus; experiment: as §3, with “nitric oxide precursor L-arginine” for “substance P”; assay type: functional, organism-based; in short: as §2
[20] = Drug metabolism in Wistar rat assessed as 2-((S)-2-((S)-1-(2-aminoacetyl)pyrrolidine-2-carboxamido)propanamido)acetic acid formation at 10 mg/kg, ip measured after 6 hrs by LC-MS analysis; assay type: ADME, organism-based; conditions: in vivo; in short: as §5
[21] = Drug metabolism in Wistar rat assessed as 2-((S)-2-((S)-1-(2-((S)-2-aminopropanamido)acetyl)pyrrolidine-2-carboxamido)propanamido)acetic acid formation at 10 mg/kg, ip measured after 6 hrs by LC-MS analysis; assay type: ADME, organism-based; conditions: in vivo; in short: as §5
[22] = biological target: T1, Prostaglandin G/H synthase 2; experiment: Substrate activity at COX-2 (unknown origin) in DMSO-d6 assessed as chemical shift of NH protons of alanine residues by 1H NMR analysis; assay type: ADME
[23] = biological target: T2, Prostaglandin G/H synthase 1 (Ovis aries, UniProt P05979); experiment: Inhibition of ovine COX-1 assessed as reduction in prostaglandin production preincubated for 10 mins followed by arachidonic acid addition and measured after 2 mins by EIA method
T2 sequence (P05979 whole entry): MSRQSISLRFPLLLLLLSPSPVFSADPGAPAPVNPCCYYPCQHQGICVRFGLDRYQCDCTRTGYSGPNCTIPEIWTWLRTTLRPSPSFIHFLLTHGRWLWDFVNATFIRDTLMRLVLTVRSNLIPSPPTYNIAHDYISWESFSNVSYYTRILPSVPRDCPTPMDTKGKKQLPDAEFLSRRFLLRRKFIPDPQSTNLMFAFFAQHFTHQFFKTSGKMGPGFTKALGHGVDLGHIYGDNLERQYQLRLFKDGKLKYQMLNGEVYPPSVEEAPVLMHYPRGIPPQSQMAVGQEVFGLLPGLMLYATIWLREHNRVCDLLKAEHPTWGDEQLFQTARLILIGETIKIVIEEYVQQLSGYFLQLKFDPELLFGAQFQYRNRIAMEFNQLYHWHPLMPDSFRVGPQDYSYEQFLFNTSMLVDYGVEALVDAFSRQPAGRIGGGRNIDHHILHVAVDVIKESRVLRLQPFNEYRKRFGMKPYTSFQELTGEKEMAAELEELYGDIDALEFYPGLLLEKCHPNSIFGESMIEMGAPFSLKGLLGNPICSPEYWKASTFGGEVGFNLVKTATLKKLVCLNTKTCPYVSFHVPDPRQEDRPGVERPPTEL

[24] = substrate: CCCCC/C=C\C/C=C\C/C=C\C/C=C\CCCC(=O)O; experiment: (§6) Substrate activity at COX-2 (unknown origin) in pH 7.5 HEPES buffer assessed as enzyme-mediated test compound metabolism by measuring Km by LC-MS analysis; assay type: ADME, Homo sapiens
[25] = substrate: COC(=O)CNC(=O)[C@H](C)NC(=O)[C@@H]1CCCN1C(=O)CNC(=O)[C@H](C)N; experiment: as §6; assay type: ADME, Homo sapiens

Sequence of Prostaglandin G/H synthase 1 (Homo sapiens, UniProt P23219) (P23219 whole entry): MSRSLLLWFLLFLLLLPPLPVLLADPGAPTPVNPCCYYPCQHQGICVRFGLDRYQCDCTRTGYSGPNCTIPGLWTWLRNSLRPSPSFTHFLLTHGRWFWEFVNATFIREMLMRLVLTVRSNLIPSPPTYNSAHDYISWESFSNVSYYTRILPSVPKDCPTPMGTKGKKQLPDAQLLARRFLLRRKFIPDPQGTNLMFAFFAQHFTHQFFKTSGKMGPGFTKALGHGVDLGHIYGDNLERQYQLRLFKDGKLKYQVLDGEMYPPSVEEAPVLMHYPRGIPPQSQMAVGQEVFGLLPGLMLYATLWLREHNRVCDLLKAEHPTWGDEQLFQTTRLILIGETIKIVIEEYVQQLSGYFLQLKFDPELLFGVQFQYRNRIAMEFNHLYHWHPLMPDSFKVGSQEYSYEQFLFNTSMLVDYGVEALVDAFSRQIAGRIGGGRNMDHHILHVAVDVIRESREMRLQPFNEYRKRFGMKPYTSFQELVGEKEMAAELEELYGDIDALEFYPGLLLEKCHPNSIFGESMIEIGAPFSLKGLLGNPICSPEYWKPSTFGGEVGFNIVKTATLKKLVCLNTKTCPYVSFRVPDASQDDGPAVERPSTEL

For `COc1ccc2c(c1)c(CC(=O)O)c(C)n2C(=O)c1ccc(Cl)cc1` [INDOMETHACIN], the Activity [1] was “Active”, the Activity [2] was “inactive” and the Activity [3] was “Active”. For the same molecule, the Activity [4] was “Active” and the Activity [5] was 0.7 ng/mL.

With `COC(=O)CNC(=O)[C@H](C)NC(=O)[C@@H]1CCCN1C(=O)CNC(=O)[C@H](C)N` (H-AGPAG-OMe) the Activity [6] was “Active”, the Activity [7] was “inactive” and the Activity [8] was “Active”. The Activity [9] was “Non-Toxic”, the Activity [10] was 80% and the Activity [11] was “inactive”. For the same molecule, the Drug metabolism [12] was “Metabolite_Detected”, the Activity [13] was “inactive” and the Activity [14] was “Non-Toxic”. For the same molecule, the Drug metabolism [15] was “Metabolite_Detected”, the Activity [2] was 56% and the Drug metabolism [16] was “Metabolite_Detected”. The Activity [17] was “Non-Toxic”, the Activity [3] was 80% and the Activity [4] was “Active”. The Activity [18] was “Active”, the Activity [19] was “inactive” and the Drug metabolism [20] was “Metabolite_Detected”. The Drug metabolism [21] was “Metabolite_Detected”, the Activity [5] was 1.2 ng/mL and the Activity [22] was “Active”.

Work on `COC(=O)CNC(=O)[C@H](C)NC(=O)[C@@H]1CCCN1C(=O)CNC(=O)[C@H](C)NC(=O)OCc1ccccc1` (Cbz-AGPAG-OMe) yielded an Activity [10] of 80%.

For `COC(=O)CNC(=O)[C@H](Cc1ccccc1)NC(=O)[C@@H]1CCCN1C(=O)[C@H](Cc1ccccc1)NC(=O)[C@H](C)NC(=O)OCc1ccccc1` (Cbz-AFPFG-OMe), the Activity [10] was “Active” and the IC50 [23] was 600 µM.

In the case of `COC(=O)[C@H](Cc1ccccc1)NC(=O)[C@@H]1CCCN1C(=O)CNC(=O)[C@H](CCSC)NC(=O)OCc1ccccc1` (Cbz-MGPF-OMe), the Activity [10] is reported as “Active” and the IC50 [23] is reported as 0.5 µM.

In the case of `COC(=O)CNC(=O)[C@H](CCSC)NC(=O)[C@H](Cc1ccccc1)NC(=O)[C@@H]1CCCN1C(=O)OC(C)(C)C` (Boc-PFMG-OMe), the Activity [10] is reported as “Active” and the IC50 [23] is reported as 50 µM.

B1: Prostaglandin G/H synthase 2 (Homo sapiens) (protein)
chain: T1 sequence (P35354 whole entry)
In the case of B1, the Km [24] is reported as 210 µM, the kcat [24] is reported as 200 s⁻¹ and the kcat/Km [24] is reported as 950000 M⁻¹ s⁻¹. For the same molecule, the Km [25] was 21 µM, the kcat [25] was 13.2 s⁻¹ and the kcat/Km [25] was 630000 M⁻¹ s⁻¹.
